{"source": "ChEMBL document CHEMBL3351900", "about": "“Conjugation of a nonspecific antiviral sapogenin with a specific HIV fusion inhibitor: a promising strategy for discovering new antiviral therapeutics” (J Med Chem, 2014)", "key": {"[1]": {"system": "Human immunodeficiency virus 1", "test": "Antiviral activity against T20-sensitive HIV1 NL4-3 harboring gp41 D36G mutant infected in human MT2 cells", "type": "functional, organism-based", "in_short": "(§1)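 MT-2 cells (1 × 10⁴) infected with 100 TCID₅₀ virus with or without peptides at graded concentrations. Culture supernatants collected on day 4 postinfection; p24 antigen quantified by ELISA. Percent inhibition and EC₅₀ calculated; tested in triplicate, mean ± standard deviation.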"}, "[2]": {"system": "Human immunodeficiency virus 1", "test": "Antiviral activity against T20-resistant HIV1 NL4-3 harboring gp41 D36G/V38A mutant infected in human MT2 cells", "type": "functional, organism-based", "in_short": "as §1"}, "[3]": {"system": "Human immunodeficiency virus 1", "test": "Antiviral activity against T20-resistant HIV1 NL4-3 harboring gp41 D36G/V38A/N42D mutant infected in human MT2 cells", "type": "functional, organism-based", "in_short": "as §1"}, "[4]": {"system": "Human immunodeficiency virus 1", "test": "Antiviral activity against T20-resistant HIV1 NL4-3 harboring gp41 D36G/N42T/N43K mutant infected in human MT2 cells", "type": "functional, organism-based", "in_short": "as §1"}, "[5]": {"system": "Human immunodeficiency virus 1", "test": "Antiviral activity against T20-resistant HIV1 NL4-3 harboring gp41 D36G/V38E/N42S mutant infected in human MT2 cells", "type": "functional, organism-based", "in_short": "as §1"}, "[6]": {"system": "Human immunodeficiency virus 1", "test": "Antiviral activity against T20-resistant HIV1 NL4-3 harboring gp41 D36G/V38A/N42T mutant infected in human MT2 cells", "type": "functional, organism-based", "in_short": "as §1"}, "[7]": {"system": "Human immunodeficiency virus 1", "test": "Ratio of EC50 for T20-resistant HIV1 NL4-3 harboring gp41 D36G/V38A mutant infected in human MT2 cells to EC50 for T20-sensitive HIV1 NL4-3 harboring gp41 D36G mutant infected in human MT2 cells", "type": "functional", "in_short": "(§2)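 MT-2 cells (1 × 10⁴) infected with 100 TCID₅₀ of HIV-1 NL4-3 gp41 mutant virus with or without peptide at graded concentrations. Culture supernatants collected on day 4 postinfection and p24 antigen measured by ELISA. Percent inhibition and EC₅₀ calculated, triplicate, mean ± standard deviation. Fold change = EC₅₀ against each mutant divided by EC₅₀ against the D36G strain.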"}, "[8]": {"system": "Human immunodeficiency virus 1", "test": "Ratio of EC50 for T20-resistant HIV1 NL4-3 harboring gp41 D36G/V38A/N42D mutant infected in human MT2 cells to EC50 for T20-sensitive HIV1 NL4-3 harboring gp41 D36G mutant infected in human MT2 cells", "type": "functional", "in_short": "as §2"}, "[9]": {"system": "Human immunodeficiency virus 1", "test": "Ratio of EC50 for T20-resistant HIV1 NL4-3 harboring gp41 D36G/N42T/N43K mutant infected in human MT2 cells to EC50 for T20-sensitive HIV1 NL4-3 harboring gp41 D36G mutant infected in human MT2 cells", "type": "functional", "in_short": "as §2"}, "[10]": {"system": "Human immunodeficiency virus 1", "test": "Ratio of EC50 for T20-resistant HIV1 NL4-3 harboring gp41 D36G/V38E/N42S mutant infected in human MT2 cells to EC50 for T20-sensitive HIV1 NL4-3 harboring gp41 D36G mutant infected in human MT2 cells", "type": "functional", "in_short": "as §2"}, "[11]": {"system": "Human immunodeficiency virus 1", "test": "Ratio of EC50 for T20-resistant HIV1 NL4-3 harboring gp41 D36G/V38A/N42T mutant infected in human MT2 cells to EC50 for T20-sensitive HIV1 NL4-3 harboring gp41 D36G mutant infected in human MT2 cells", "type": "functional", "in_short": "as §2"}, "Rattus norvegicus [12]": {"system": "Rattus norvegicus", "test": "AUC (0 to t) in rat at 4 mg/kg, iv administered as single dose", "type": "ADME, organism-based, Plasma", "design": "dose 4 mg/kg, route intravenous", "details": "in vivo", "in_short": "(§3)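 Rats given one intravenous dose of 4 mg/kg. Peptide measured in plasma over time. Parameters (AUC(0−t), MRT(0−t), t1/2, Vd, Cmax) derived by model-independent analysis.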"}, "[13]": {"test": "Mean residence time in rat at 4 mg/kg, iv administered as single dose", "type": "ADME, organism-based", "design": "dose 4 mg/kg, route intravenous", "details": "in vivo", "in_short": "as §3"}, "Rattus norvegicus [14]": {"system": "Rattus norvegicus", "test": "Half life in rat at 4 mg/kg, iv at 4 mg/kg, iv administered as single dose", "type": "ADME, organism-based", "details": "in vivo", "in_short": "as §3"}, "[15]": {"test": "Volume of distribution in rat at 4 mg/kg, iv administered as single dose", "type": "ADME, organism-based", "design": "dose 4 mg/kg, route intravenous", "details": "in vivo", "in_short": "as §3"}, "Rattus norvegicus [16]": {"system": "Rattus norvegicus", "test": "Cmax in rat at 4 mg/kg, iv administered as single dose", "type": "ADME, organism-based", "design": "dose 4 mg/kg, route intravenous", "details": "in vivo", "in_short": "as §3"}, "[17]": {"test": "Half life in rat liver homogenate at 8 ug/ml", "type": "ADME, tissue-based"}, "[18]": {"test": "Half life of the compound at 8 ug/ml by proteinase K digestion assay", "type": "ADME"}, "[19]": {"test": "Half life in rat kidney homogenate at 8 ug/ml", "type": "ADME, tissue-based"}, "[20]": {"test": "Solubility of the compound in pure water by UV spectrophotometry", "type": "physicochemical", "in_short": "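About 1 mg of peptide dissolved in 10 μL water or PBS and centrifuged. Supernatant concentration of the tyrosine-containing conjugate determined from UV absorbance at 280 nm.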"}, "[21]": {"system": "Human immunodeficiency virus 1", "test": "Antiviral activity against HIV1 3B infected in human MT2 cells assessed as inhibition of viral p24 antigen production by ELISA", "type": "functional, organism-based", "details": "Human immunodeficiency virus 1, 3B", "in_short": "as §1"}, "[22]": {"test": "Cytotoxicity against human MT2 cells after 4 days by XTT assay", "type": "cell-based", "in_short": "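MT-2 cells (5 × 10⁵/mL) mixed with equal volumes of graded conjugate concentrations and held at 37 °C for 4 days. XTT (1 mg/mL) with 0.02 μM phenazine methosulfate added for 4 h, then A450 read. CC50 calculated from the dose–response.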"}, "[23]": {"system": "Human immunodeficiency virus 1", "test": "Antiviral activity against HIV1 BaL infected in human […] cells assessed as inhibition of viral replication", "type": "functional, organism-based", "details": "Human immunodeficiency virus 1, BaL", "in_short": "as §1"}, "[24]": {"test": "Selectivity index, ratio of CC50 for human MT2 cells to EC50 for HIV1 3B infected in human MT2 cells", "type": "toxicity, cell-based", "details": "read-out: Ratio CC50/EC50"}, "[25]": {"biological_target": "GP41 (Human immunodeficiency virus 1) (UniProt Q76270)", "test": "Ratio of EC50 for HIV1 gp41-induced cell-cell fusion between viral envelope expressing human HL2/3 cells to CD4/CCR5 receptor expressing TZM-bl cells with wash out to EC50 for HIV1 gp41-induced cell-cell fusion between viral envelope expressing human HL2/3 cells to CD4/CCR5 receptor expressing TZM-bl cells", "type": "cell-based", "in_short": "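Peptides preincubated with TZM-bl cells at 37 °C for 1 h, with or without washing away unbound peptide. EC50 compared between washed and unwashed cells, giving the n-fold change. Triplicates, mean ± SD.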"}, "[26]": {"system": "Human immunodeficiency virus 1", "test": "Antiviral activity against HIV1 3B infected in human MT2 cells assessed as inhibition of viral entry compound treated at 100 nM at 1 hr post infection measured 3 to 4 days post infection by time-of-addition assay"}}, "note": "Active and inactive are the calls of the source. No cut-off for these calls is given here. Square brackets hold non-standard residues; d marks the D form. Peptide text beside a SMILES is read from it. * marks the point of attachment. X1 = C=CCOC(=O)[C@]12CC[C@@H](C(=C)C)[C@@H]1[C@H]1CC[C@@H]3[C@@]4(C)CC[C@H](OC(=O)CCc5cn(CC(=O)*)nn5)C(C)(C)[C@@H]4CC[C@@]3(C)[C@]1(C)CC2; βAla = NCCC(=O)O", "data": [{"smiles": "C=CCOC(=O)[C@]12CC[C@@H](C(=C)C)[C@@H]1[C@H]1CC[C@@H]3[C@@]4(C)CC[C@H](OC(=O)CCc5cn(CC(=O)NCCCC[C@H](NC(=O)CCNC(=O)[C@H](CC(C)C)NC(=O)[C@H](CC(C)C)NC(=O)[C@H](CCC(=O)O)NC(=O)[C@H](CCC(N)=O)NC(=O)[C@H](CCC(=O)O)NC(=O)[C@H](CC(N)=O)NC(=O)[C@H](CCCCN)NC(=O)[C@H](CCC(=O)O)NC(=O)[C@H](CCC(N)=O)NC(=O)[C@H](CCC(N)=O)NC(=O)[C@H](CC(N)=O)NC(=O)[C@H](CCC(N)=O)NC(=O)[C@H](CO)NC(=O)[C@H](CCC(=O)O)NC(=O)[C@H](CCC(=O)O)NC(=O)[C@@H](NC(=O)[C@H](CC(C)C)NC(=O)[C@H](CO)NC(=O)[C@H](Cc6cnc[nH]6)NC(=O)[C@@H](NC(=O)[C@H](CC(C)C)NC(=O)[C@H](CO)NC(=O)[C@@H](NC(=O)[C@H](Cc6ccc(O)cc6)NC(=O)[C@H](CC(N)=O)NC(=O)[C@H](CC(N)=O)NC(C)=O)[C@@H](C)O)[C@@H](C)CC)[C@@H](C)CC)C(N)=O)nn5)C(C)(C)[C@@H]4CC[C@@]3(C)[C@]1(C)CC2", "note": "(Ac-NNYTSLIHSLIEESQNQQEKNEQELL[βAla]K(X1)-NH2)", "values": [{"measurement": "EC50", "setting": "[1]", "value": 29.2, "unit": "nM"}, {"measurement": "EC50", "setting": "[2]", "value": 135, "unit": "nM"}, {"measurement": "EC50", "setting": "[3]", "value": 34.4, "unit": "nM"}, {"measurement": "EC50", "setting": "[4]", "value": 192, "unit": "nM"}, {"measurement": "EC50", "setting": "[5]", "value": 322, "unit": "nM"}, {"measurement": "EC50", "setting": "[6]", "value": 308, "unit": "nM"}, {"measurement": "Ratio EC50", "setting": "[7]", "value": 4.6}, {"measurement": "Ratio EC50", "setting": "[8]", "value": 1.2}, {"measurement": "Ratio EC50", "setting": "[9]", "value": 6.5}, {"measurement": "Ratio EC50", "setting": "[10]", "value": 11}, {"measurement": "Ratio EC50", "setting": "[11]", "value": 10}, {"measurement": "AUCt", "setting": "Rattus norvegicus [12]", "value": 101, "unit": "µg·h/mL"}, {"measurement": "MRT", "setting": "[13]", "value": 191, "unit": "min"}, {"measurement": "t1/2", "setting": "Rattus norvegicus [14]", "value": 188, "unit": "min"}, {"measurement": "Vd", "setting": "[15]", "value": 0.17, "unit": "L/kg"}, {"measurement": "Cmax", "setting": "Rattus norvegicus [16]", "value": 40400, "unit": "ng/mL"}, {"measurement": "half-life at 8 ug/ml", "setting": "[17]", "value": 48.9, "unit": "min"}, {"measurement": "half-life at 8 ug/ml", "setting": "[18]", "value": 54.3, "unit": "min"}, {"measurement": "half-life at 8 ug/ml", "setting": "[19]", "value": 35.9, "unit": "min"}, {"measurement": "solubility", "setting": "[20]", "value": 18.2, "unit": "mg/mL"}, {"measurement": "EC50", "setting": "[21]", "value": 4.28, "unit": "nM"}, {"measurement": "CC50 at 96 h", "setting": "[22]", "value": 14300, "unit": "nM"}, {"measurement": "EC50", "setting": "[23]", "value": 6.9, "unit": "nM"}, {"measurement": "selectivity ratio", "setting": "[24]", "value": 3350}, {"measurement": "Ratio EC50", "setting": "[25]", "value": 11}, {"measurement": "inhibition", "setting": "[26]", "value": "Active"}]}]}
